The source of these data is ChEMBL document CHEMBL4665790, “Photohormones Enable Optical Control of the Peroxisome Proliferator-Activated Receptor γ (PPARγ)” (J Med Chem, 2020).

Experiment [1] concerns the target T1, Peroxisome proliferator-activated receptor gamma (Homo sapiens, UniProt P37231).
T1 sequence (P37231 whole entry): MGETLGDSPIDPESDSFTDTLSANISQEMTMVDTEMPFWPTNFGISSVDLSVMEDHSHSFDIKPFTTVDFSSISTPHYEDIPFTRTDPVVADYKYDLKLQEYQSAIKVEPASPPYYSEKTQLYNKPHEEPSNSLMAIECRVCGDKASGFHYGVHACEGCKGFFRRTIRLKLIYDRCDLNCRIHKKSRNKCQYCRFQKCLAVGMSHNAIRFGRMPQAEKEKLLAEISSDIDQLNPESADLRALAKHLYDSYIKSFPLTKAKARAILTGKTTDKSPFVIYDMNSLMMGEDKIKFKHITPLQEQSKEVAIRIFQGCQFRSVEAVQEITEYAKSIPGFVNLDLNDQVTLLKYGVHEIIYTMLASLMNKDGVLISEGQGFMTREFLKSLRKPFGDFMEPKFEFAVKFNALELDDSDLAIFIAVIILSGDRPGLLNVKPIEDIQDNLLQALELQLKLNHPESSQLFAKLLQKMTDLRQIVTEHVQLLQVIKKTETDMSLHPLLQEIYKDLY
In words: Agonist activity at PPARgamma (unknown origin) expressed in HEK293T cells incubated for 14 to 16 hrs under irradiation by hybrid Gal4 reporter gene assay. Type of experiment: cell-based.

The target in experiment [2] is T2, Peroxisome proliferator-activated receptor delta (Homo sapiens) (UniProt Q03181).
T2 sequence (whole entry): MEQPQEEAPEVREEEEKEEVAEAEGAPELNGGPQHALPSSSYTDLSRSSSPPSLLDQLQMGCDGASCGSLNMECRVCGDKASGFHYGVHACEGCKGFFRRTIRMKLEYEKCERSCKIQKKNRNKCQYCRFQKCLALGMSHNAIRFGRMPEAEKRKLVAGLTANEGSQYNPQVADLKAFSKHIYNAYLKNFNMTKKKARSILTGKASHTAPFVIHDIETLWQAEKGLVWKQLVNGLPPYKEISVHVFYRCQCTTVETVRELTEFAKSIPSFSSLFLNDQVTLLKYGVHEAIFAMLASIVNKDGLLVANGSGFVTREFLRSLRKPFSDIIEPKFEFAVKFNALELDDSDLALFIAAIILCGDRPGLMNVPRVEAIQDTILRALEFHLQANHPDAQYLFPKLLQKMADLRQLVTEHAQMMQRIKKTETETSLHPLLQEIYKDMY
In words: Agonist activity at PPARdelta (unknown origin) expressed in HEK293T cells at 10 uM incubated for 14 to 16 hrs under irradiation by hybrid Gal4 reporter gene assay. The experiment is classed as cell-based. Particulars: time hrs 14-16. In a few lines:
(§1)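 HEK293T cells transfected (Lipofectamine LTX) with Gal4 fusion of human PPARα or PPARδ hinge region + LBD, pFR-Luc reporter and pRL-SV40; compound added in Opti-MEM with 0.1% DMSO 5 h post-transfection, 14–16 h incubation. Dual-Glo luciferase; firefly/Renilla ratio gives RLU, fold activation vs DMSO control. Duplicates, ≥2 independent repeats.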
In general terms: A reporter such as luciferase makes a cellular process visible.

The target of experiment [3] is T1, Peroxisome proliferator-activated receptor gamma. In words: Agonist activity at PPARy in human HepG2 cells transfected with human PPRE incubated for 14 to 16 hrs using pre-irradiated compound by firefly luciferase reporter gene assay. The experiment is classed as cell-based. In a few lines: (§2)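 HepG2 cells on collagen-coated wells, transfected (Lipofectamine 3000) with PPRE1-pGL3 (human full-length PPRE driving firefly luciferase) plus pRL-SV40; endogenous PPARγ/RXR, no overexpression. Compound in Opti-MEM, 0.1% DMSO, 14–16 h; cis state held by 75 ms 370 nm pulses every 15 s. Firefly/Renilla normalised, fold activation over DMSO control; rosiglitazone reference.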

The target is the same in experiment [4]. Kind of experiment: (§3) Binding affinity to recombinant PPARy LBD (unknown origin) expressed in Escherichia coli BL21 DE3 using pre-irradiated compound by ITC assay. The method in brief:
(§4)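 ITC at 25 °C: 300 µM compound, pre-irradiated 5 min at 365 nm, titrated into 64 µM His-tag-cleaved PPARγ LBD (aa 234–505, E. coli BL21 DE3 with GroEL/ES, IMAC plus gel filtration) in 25 mM HEPES pH 7.5, 150 mM KF, 5 mM DTT, 10% glycerol, 1% DMSO. 31 injections (1.0 then 2.5 µL), 300 s apart, 75 rpm; buffer control.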

The target in experiment [5] is T3, Peroxisome proliferator-activated receptor gamma (Homo sapiens) (UniProt P37231).
T3 sequence (whole entry): T1 sequence (P37231 whole entry)
In words: Agonist activity at PPARy in human HepG2 cells transfected with human PPRE incubated for 14 to 16 hrs using pre-irradiated compound by firefly luciferase reporter gene assay relative to control. The experiment is classed as cell-based. Particulars: filed as agonist, time hrs 14-16. The method in brief: as §2

Experiment [6] concerns the target T4, Peroxisome proliferator-activated receptor alpha (Homo sapiens) (UniProt Q07869).
T4 sequence (whole entry): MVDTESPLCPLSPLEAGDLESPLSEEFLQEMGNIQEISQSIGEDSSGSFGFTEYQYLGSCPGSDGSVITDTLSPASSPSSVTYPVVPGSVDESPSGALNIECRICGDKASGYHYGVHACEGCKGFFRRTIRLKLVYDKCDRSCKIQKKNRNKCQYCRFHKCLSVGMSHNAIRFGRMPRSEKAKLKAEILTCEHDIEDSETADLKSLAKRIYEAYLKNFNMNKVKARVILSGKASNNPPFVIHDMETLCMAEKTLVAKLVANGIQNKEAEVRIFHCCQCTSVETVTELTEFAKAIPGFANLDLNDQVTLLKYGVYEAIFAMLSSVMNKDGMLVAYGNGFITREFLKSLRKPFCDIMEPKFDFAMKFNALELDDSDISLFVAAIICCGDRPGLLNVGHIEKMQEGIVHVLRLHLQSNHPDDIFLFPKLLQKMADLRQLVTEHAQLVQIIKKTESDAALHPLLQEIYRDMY
In words: Agonist activity at PPARalpha (unknown origin) expressed in HEK293T cells at 10 uM incubated for 14 to 16 hrs under irradiation by hybrid Gal4 reporter gene assay. Type of experiment: cell-based. The conditions noted are these: time hrs 14-16. In a few lines: as §1

Experiment [7] concerns the target T3, Peroxisome proliferator-activated receptor gamma (Homo sapiens). Kind of experiment: Agonist activity at PPARgamma (unknown origin) expressed in HEK293T cells at 10 uM incubated for 14 to 16 hrs under irradiation by hybrid Gal4 reporter gene assay. Type of experiment: cell-based. Particulars: time hrs 14-16. The method in brief:
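Gal4 hybrid reporter: HEK293T cells transiently co-transfected with Gal4–human PPARγ hinge+LBD fusion, Gal4-responsive firefly luciferase reporter and Renilla normalisation plasmid. Compound added 5 h post-transfection in Opti-MEM, 0.1% DMSO final; 14–16 h incubation. Dual-Glo read-out, firefly/Renilla ratio, fold over DMSO control. Technical duplicates, at least two independent repeats.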

Experiment [8] shares this target. The experiment is described as §3. In a few lines: as §4
For experiment [9] the target is unchanged. In words: Agonist activity at PPARy in human HepG2 cells transfected with human PPRE at 10 uM incubated for 14 to 16 hrs using pre-irradiated compound by firefly luciferase reporter gene assay. Type of experiment: cell-based. The conditions noted are these: filed as agonist, time hrs 14-16. The method in brief: as §2

Active and inactive are the calls of the source. The rule behind the calls is not given here.

As a reminder, the EC50 is the concentration that produces a half-maximal response. Low values mean higher potency in that assay, high ones lower potency in that assay. Take `O=C1NC(=O)C(Cc2ccc(/N=N/c3ccc(Cl)cc3)cc2)S1` (centres undefined): in experiment [1], a half-maximal effect (EC50) was put at 2.9 µM. Regarding `O=C1NC(=O)C(Cc2ccc(/N=N/c3ccccc3)cc2)S1` (centres undefined), in experiment [2], the outcome was inactive. Also, it took 2.2 µM to reach a half-maximal effect in experiment [1] (EC50). `O=C1NC(=O)C(Cc2ccc(/N=N\c3ccccc3)cc2)S1` (centres undefined) displayed an EC50 in experiment [1] of 6.3 µM.

The term Kd denotes the constant that tells how readily two partners part at equilibrium. On to `Cc1ccccc1-c1ccc(/N=N\c2ccc(CC3SC(=O)NC3=O)cc2)cc1` (centres undefined), for which the EC50 stood at 0.9 µM in experiment [3] and 6.4 µM in [1]. Also, the Kd in experiment [4] was determined as 9.3 µM. This compound also displayed a fold change (FC) in [5] of 2.4.

Compound `O=C1NC(=O)C(Cc2ccc(/N=N\c3ccc(Cl)cc3)cc2)S1` (centres undefined) showed an EC50 in experiment [1] of 7 µM. Consider `O=C1NC(=S)NC(=O)C1=Cc1ccc(/N=N/c2ccccc2)cc1`, for which the outcome in [2], in experiment [6] and in [7] was inactive. With `O=C1NC(=O)C(Cc2ccc(/N=N/c3ccc(C(F)(F)F)cc3)cc2)S1` (centres undefined), a half-maximal response in experiment [1] (EC50) required 2.2 µM. Take `Cc1ccccc1-c1ccc(/N=N/c2ccc(CC3SC(=O)NC3=O)cc2)cc1` (centres undefined): the outcome in experiment [8] was inactive. In [1], this compound displayed an EC50 of 2.8 µM. Also, the outcome in [9] was Active. For `O=C(c1ccccc1)c1ccccc1N[C@@H](Cc1ccc(/N=N/c2ccccc2)cc1)C(=O)O`, the result in [2] and in [6] was inactive. In [1], `O=C1NC(=O)C(Cc2ccc(/N=N\c3ccc(C(F)(F)F)cc3)cc2)S1` (centres undefined) returned an EC50 of 6.5 µM.
